Among the data in ChEMBL document CHEMBL1949525, “Boranophosphate isoster controls P2Y-receptor subtype selectivity and metabolic stability of dinucleoside polyphosphate analogues” (J Med Chem, 2012) are Stability, Activity and Ratio EC50 values, retold here.

A short description of data set [1]: Stability of the compound assessed as human e-NPP1-mediated hydrolysis at pH 8.5 after 20 mins by HPLC analysis. Format: ADME. As to conditions: buffer, pH 8.5, 20 min. Put shortly:
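Human NPP1 preparation preincubated 3 min at 37 °C in 1 mM CaCl2, 200 mM NaCl, 10 mM KCl, 100 mM Tris, pH 8.5. Started with 0.2 mM dinucleotide solution (added volume) and stopped after 20 min in ice-cold perchloric acid. Neutralised with KOH, then NMP formation followed by HPLC. Percent substrate hydrolysed is the mean of two experiments run in triplicate.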

A short description of data set [2]: Chemical stability of the compound at pH mimicking gastric juice acidity. Type of data set: physicochemical. To be noted: simulated gi fluid.
The nature of data set [3]: Chemical stability of the compound at physiological conditions. Type of data set: physicochemical.
Data set [4] can be described thus: Stability of the compound assessed as human e-NPP3-mediated compound hydrolysis by HPLC analysis. Type of data set: ADME.
Data set [5] deals with T1, P2Y purinoceptor 2 (Homo sapiens, UniProt P41231). The experiment in a line: Antagonist activity at human P2Y purinoceptor 2 expressed in human 1321N1 cells assessed as inhibition of UTP-induced increase in intracellular calcium concentration by spectrofluorimetry. Format: functional, cell-based. Put shortly:
(§1)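 Fura-2-loaded 1321N1 transfectants (turkey P2Y1, human P2Y2/P2Y4, rat P2Y6) in Hepes-buffered saline, pH 7.4, at 37 °C. Analogues were tested against equimolar reference agonist: 2-MeS-ADP for P2Y1, UTP for P2Y2/4, UDP for P2Y6. Blockade of the [Ca2+]i rise was followed by dual-excitation spectrofluorometry.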
(A change in cytosolic calcium serves as a functional read-out for many receptors and channels.)

The target in data set [6] is P2Y purinoceptor 6 (Rattus norvegicus) (UniProt Q63371). Nature of the data set: Agonist activity at rat P2Y purinoceptor 6 expressed in human 1321N1 cells assessed as increase in intracellular calcium concentration at 100 uM by spectrofluorimetry. Type of data set: functional, cell-based.
In another data set the target is P2Y purinoceptor 4 (Homo sapiens, UniProt P51582). Nature of the data set: Antagonist activity at human P2Y purinoceptor 4 expressed in human 1321N1 cells assessed as inhibition of UTP-induced increase in intracellular calcium concentration by spectrofluorimetry. Type of data set: functional, cell-based. Put shortly:
as §1

Data set [7] has as its target P2Y purinoceptor 1 (Meleagris gallopavo) (UniProt P49652). Nature of the data set: Antagonist activity at turkey P2Y purinoceptor 1 expressed in human 1321N1 cells assessed as inhibition of 2-Sme-ADP-induced increase in intracellular calcium concentration by spectrofluorimetry. Type of data set: functional, cell-based. Put shortly:
as §1

Data set [8] concerns the target P2Y purinoceptor 6 (Rattus norvegicus) (UniProt Q63371). The experiment in a line: Antagonist activity at rat P2Y purinoceptor 6 expressed in human 1321N1 cells assessed as inhibition of UDP-induced increase in intracellular calcium concentration by spectrofluorimetry. Type of data set: functional, cell-based. The method, boiled down:
as §1

Data set [9] is described as follows: Selectivity ratio of EC50 for rat P2Y purinoceptor 6 receptor to EC50 for turkey P2Y purinoceptor 1 receptor. Put shortly:
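1321N1 astrocytoma cells lacking endogenous P2Y receptors, stably transfected with turkey P2Y1, human P2Y2, human P2Y4 or rat P2Y6, grown in DMEM with 5% FBS, penicillin/streptomycin and 500 µg/mL G-418. Fura-2-loaded cell suspensions were exposed at 37 °C in 10 mM Hepes-buffered saline, pH 7.4, with 1 mM CaCl2 and 1 mM MgCl2. Peak [Ca2+]i rise by dual-excitation spectrofluorometry across concentrations; EC50 from curve fits; three experiments on separate days per subtype.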

Data set [10] deals with T1, P2Y purinoceptor 2. The experiment in a line: Agonist activity at human P2Y purinoceptor 2 expressed in human 1321N1 cells assessed as increase in intracellular calcium concentration by spectrofluorimetry. Format: functional, cell-based.
The target of data set [11] is P2Y purinoceptor 1 (Meleagris gallopavo) (UniProt P49652). The experiment in a line: Agonist activity at turkey P2Y purinoceptor 1 expressed in human 1321N1 cells assessed as increase in intracellular calcium concentration by spectrofluorimetry. Format: functional, cell-based.
Data set [12] addresses T1, P2Y purinoceptor 2. The experiment in a line: Agonist activity at human P2Y purinoceptor 2 expressed in human 1321N1 cells assessed as increase in intracellular calcium concentration at 100 uM by spectrofluorimetry. Type of data set: functional, cell-based.
In data set [13] the target is P2Y purinoceptor 1 (Meleagris gallopavo) (UniProt P49652). The experiment in a line: Agonist activity at turkey P2Y purinoceptor 1 expressed in human 1321N1 cells assessed as increase in intracellular calcium concentration at 100 uM by spectrofluorimetry. Type of data set: functional, cell-based.

The source made the active and inactive calls. The calls are words filed in the database; no cut-off is given here.

P2Y purinoceptor 1 (Meleagris gallopavo), sequence (P49652 whole entry): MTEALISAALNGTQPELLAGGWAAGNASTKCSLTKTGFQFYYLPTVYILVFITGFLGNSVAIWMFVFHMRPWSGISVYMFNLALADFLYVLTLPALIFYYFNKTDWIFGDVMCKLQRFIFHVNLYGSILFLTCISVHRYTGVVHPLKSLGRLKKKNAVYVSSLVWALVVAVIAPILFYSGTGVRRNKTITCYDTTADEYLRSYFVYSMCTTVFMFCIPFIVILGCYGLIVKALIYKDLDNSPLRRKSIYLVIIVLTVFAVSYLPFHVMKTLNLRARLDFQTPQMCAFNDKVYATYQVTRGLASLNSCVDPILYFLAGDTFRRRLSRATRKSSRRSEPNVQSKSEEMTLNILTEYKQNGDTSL
P2Y purinoceptor 4, sequence (P51582 whole entry): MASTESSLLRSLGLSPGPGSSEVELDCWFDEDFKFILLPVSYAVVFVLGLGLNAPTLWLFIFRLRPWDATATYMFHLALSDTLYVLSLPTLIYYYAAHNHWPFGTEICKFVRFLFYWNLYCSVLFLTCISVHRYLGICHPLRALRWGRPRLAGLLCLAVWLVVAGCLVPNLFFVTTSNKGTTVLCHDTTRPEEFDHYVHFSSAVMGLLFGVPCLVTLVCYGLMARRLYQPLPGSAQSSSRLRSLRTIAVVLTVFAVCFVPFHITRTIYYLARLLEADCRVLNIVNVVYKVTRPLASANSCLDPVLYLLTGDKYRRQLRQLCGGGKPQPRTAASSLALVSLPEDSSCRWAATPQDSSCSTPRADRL
T1 sequence (P41231 whole entry): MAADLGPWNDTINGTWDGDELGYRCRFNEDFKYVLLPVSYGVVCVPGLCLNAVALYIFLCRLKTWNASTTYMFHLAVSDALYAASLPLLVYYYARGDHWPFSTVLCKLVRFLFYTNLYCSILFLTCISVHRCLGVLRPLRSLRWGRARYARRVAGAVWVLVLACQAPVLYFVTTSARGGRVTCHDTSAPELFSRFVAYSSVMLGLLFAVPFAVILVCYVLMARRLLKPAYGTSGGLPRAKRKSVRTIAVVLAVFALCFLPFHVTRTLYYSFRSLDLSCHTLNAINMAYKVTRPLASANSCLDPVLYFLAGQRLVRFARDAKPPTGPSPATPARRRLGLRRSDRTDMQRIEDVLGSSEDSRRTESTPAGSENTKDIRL
P2Y purinoceptor 6 (Rattus norvegicus), sequence (Q63371 whole entry): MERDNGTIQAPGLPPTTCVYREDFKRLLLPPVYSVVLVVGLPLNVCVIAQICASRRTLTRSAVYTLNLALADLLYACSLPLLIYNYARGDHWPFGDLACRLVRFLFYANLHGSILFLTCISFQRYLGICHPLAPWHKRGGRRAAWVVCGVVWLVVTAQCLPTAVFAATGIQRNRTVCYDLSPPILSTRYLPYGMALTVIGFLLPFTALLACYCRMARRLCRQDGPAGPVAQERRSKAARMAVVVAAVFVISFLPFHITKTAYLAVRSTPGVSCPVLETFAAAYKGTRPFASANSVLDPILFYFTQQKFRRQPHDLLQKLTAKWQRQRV

Take `BP(=O)(OP(=O)(O)OC[C@H]1O[C@@H](n2cnc3c(N)ncnc32)[C@H](O)[C@@H]1O)OP(=O)(O)OC[C@H]1O[C@@H](n2cnc3c(N)ncnc32)[C@H](O)[C@@H]1O.CCCCN(CCCC)CCCC.CCCCN(CCCC)CCCC.CCCCN(CCCC)CCCC`: the Stability entry in data set [1], in data set [2], in data set [3] and in data set [4] was “Stable” in each case.
`BP(=O)(OP(=O)(O)OC[C@H]1O[C@@H](n2cnc3c(N)ncnc32)[C@H](O)[C@@H]1O)OP(=O)(O)OP(=O)(O)OC[C@H]1O[C@@H](n2cnc3c(N)ncnc32)[C@H](O)[C@@H]1O.CCCCN(CCCC)CCCC.CCCCN(CCCC)CCCC.CCCCN(CCCC)CCCC.CCCCN(CCCC)CCCC` (stereo in doubt; 6B): the outcome (on P2Y purinoceptor 2 [5]; on P2Y purinoceptor 4; in [7]; in data set [8]) was inactive. Moreover, the outcome in [6] was Active.
In the case of `BP(=O)(OP(=O)(O)OC[C@H]1O[C@@H](n2cnc3c(N)ncnc32)[C@H](O)[C@@H]1O)OP(=O)(O)OP(=O)(O)OC[C@H]1O[C@@H](n2ccc(=O)[nH]c2=O)[C@H](O)[C@@H]1O.CCCCN(CCCC)CCCC.CCCCN(CCCC)CCCC.CCCCN(CCCC)CCCC.CCCCN(CCCC)CCCC` (mixture of isomers), the Ratio EC50 in data set [9] was found to be 42.
Turning to `BP(=O)(OP(=O)(O)OC[C@H]1O[C@@H](n2cnc3c(N)ncnc32)[C@H](O)[C@@H]1O)OP(=O)(O)OP(=O)(O)OC[C@H]1O[C@@H](n2cnc3c(N)ncnc32)[C@H](O)[C@@H]1O.CCCCN(CCCC)CCCC.CCCCN(CCCC)CCCC.CCCCN(CCCC)CCCC.CCCCN(CCCC)CCCC` (stereo in doubt; 6A), the result (at P2Y purinoceptor 2 [5]; at P2Y purinoceptor 4; in data set [7]; in data set [8]) was inactive. Further, the result in data set [6] was Active.
Regarding `BP(=O)(OP(=O)(O)OC[C@H]1O[C@@H](n2ccc(=O)[nH]c2=O)[C@H](O)[C@@H]1O)OP(=O)(O)OC[C@H]1O[C@@H](n2ccc(=O)[nH]c2=O)[C@H](O)[C@@H]1O.CCCCN(CCCC)CCCC.CCCCN(CCCC)CCCC.CCCCN(CCCC)CCCC`, the outcome (on P2Y purinoceptor 2 [10]; in [11]) was inactive. Also, the Stability entry in [1], in [2] and in data set [3] was “Stable” in each case.
Turning to `BP(=O)(OP(=O)(O)OC[C@H]1O[C@@H](n2ccc(=O)[nH]c2=O)[C@H](O)[C@@H]1O)OP(=O)(O)OP(=O)(O)OC[C@H]1O[C@@H](n2cnc3c(N)ncnc32)[C@H](O)[C@@H]1O.CCCCN(CCCC)CCCC.CCCCN(CCCC)CCCC.CCCCN(CCCC)CCCC.CCCCN(CCCC)CCCC` (stereo in doubt; 9A), the outcome (at P2Y purinoceptor 2 [5]; at P2Y purinoceptor 4; in data set [7]; in data set [8]) was inactive. For the same compound, the result on P2Y purinoceptor 2 [12] was Active.
Turning to `BP(=O)(OP(=O)(O)OC[C@H]1O[C@@H](n2ccc(=O)[nH]c2=O)[C@H](O)[C@@H]1O)OP(=O)(O)OP(=O)(O)OC[C@H]1O[C@@H](n2ccc(=O)[nH]c2=O)[C@H](O)[C@@H]1O.CCCCN(CCCC)CCCC.CCCCN(CCCC)CCCC.CCCCN(CCCC)CCCC.CCCCN(CCCC)CCCC` (stereo in doubt; 7A), the result (at P2Y purinoceptor 2 [5]; at P2Y purinoceptor 4; in [7]; in [8]) was inactive. Besides, the outcome (in [13]; at P2Y purinoceptor 2 [12]) was Active.
On to `BP(=O)(OC[C@H]1O[C@@H](n2ccc(=O)[nH]c2=O)[C@H](O)[C@@H]1O)OP(=O)(O)OP(=O)(O)OP(=O)(O)OC[C@H]1O[C@@H](n2ccc(=O)[nH]c2=O)[C@H](O)[C@@H]1O.CCCCN(CCCC)CCCC.CCCCN(CCCC)CCCC.CCCCN(CCCC)CCCC.CCCCN(CCCC)CCCC` (stereo in doubt; 13A), for which the outcome (on P2Y purinoceptor 2 [5]; at P2Y purinoceptor 4; in data set [7]; in data set [8]) was inactive. Also, at P2Y purinoceptor 2 [12], the outcome was Active.
With `BP(=O)(OP(=O)(O)OP(=O)(O)OC[C@H]1O[C@@H](n2cnc3c(N)ncnc32)[C@H](O)[C@@H]1O)OP(=O)(O)OP(=O)(O)OC[C@H]1O[C@@H](n2cnc3c(N)ncnc32)[C@H](O)[C@@H]1O.CCCCN(CCCC)CCCC.CCCCN(CCCC)CCCC.CCCCN(CCCC)CCCC.CCCCN(CCCC)CCCC.CCCCN(CCCC)CCCC`, the result on P2Y purinoceptor 2 [10] was inactive. Besides, the Stability result in data set [1] is recorded as “Unstable”; in data set [2], “Stable”; in data set [3], “Stable”. Besides, the result in [11] was Active.
